In ChEMBL document CHEMBL4706728, “Discovery of a Highly Selective and Potent TRPC3 Inhibitor with High Metabolic Stability and Low Toxicity” (ACS Med Chem Lett, 2021) one finds inhibition, half-life and Activity data, which are given here for 1 compound.

Data set [1] addresses T1, Short transient receptor potential channel 3 (Homo sapiens) (UniProt Q13507).
T1 sequence (whole entry): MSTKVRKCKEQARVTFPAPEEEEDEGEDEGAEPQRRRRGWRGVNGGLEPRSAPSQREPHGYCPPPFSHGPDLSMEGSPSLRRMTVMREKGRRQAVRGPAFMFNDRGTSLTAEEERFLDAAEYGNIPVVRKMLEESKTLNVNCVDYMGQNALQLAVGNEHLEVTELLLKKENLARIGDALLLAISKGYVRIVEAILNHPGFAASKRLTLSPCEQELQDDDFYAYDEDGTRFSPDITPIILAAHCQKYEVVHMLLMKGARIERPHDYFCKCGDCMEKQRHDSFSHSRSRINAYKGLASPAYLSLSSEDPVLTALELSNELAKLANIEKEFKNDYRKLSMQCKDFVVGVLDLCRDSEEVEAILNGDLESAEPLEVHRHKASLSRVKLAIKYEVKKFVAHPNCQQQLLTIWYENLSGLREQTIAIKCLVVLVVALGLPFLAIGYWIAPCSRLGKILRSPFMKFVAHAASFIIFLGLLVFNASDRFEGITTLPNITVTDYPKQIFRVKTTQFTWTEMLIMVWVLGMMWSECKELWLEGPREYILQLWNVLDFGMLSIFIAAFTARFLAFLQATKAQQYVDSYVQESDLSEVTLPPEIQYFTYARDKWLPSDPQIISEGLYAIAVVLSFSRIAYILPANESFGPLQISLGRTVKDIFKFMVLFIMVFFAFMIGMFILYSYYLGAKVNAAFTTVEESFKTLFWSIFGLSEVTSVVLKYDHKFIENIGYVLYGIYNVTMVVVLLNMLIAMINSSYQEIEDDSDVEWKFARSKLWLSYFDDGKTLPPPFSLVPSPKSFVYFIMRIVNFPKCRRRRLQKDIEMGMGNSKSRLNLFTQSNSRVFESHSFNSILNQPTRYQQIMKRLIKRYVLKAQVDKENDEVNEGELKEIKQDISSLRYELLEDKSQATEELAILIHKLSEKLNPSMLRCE
As to the kind of experiment: Inhibition of human TRPC3 expressed in HEK293 cells assessed as inhibition of OAG-induced current at 0.001 to 10 uM by whole cell patch-clamp method. Format: cell-based. The conditions noted are these: dose 0.001-10 µM. Summed up: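 Whole-cell recordings of hTRPC3 expressed in HEK293 cells, channel activated by 1-oleoyl-2-acetyl-sn-glycerol (membrane-permeable diacylglycerol analogue) instead of GSK1702934A. Inhibitor at a range of concentrations co-perfused with agonist to build a dose–response profile.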

The target in data set [2] is Transient receptor potential cation channel subfamily A member 1 (Homo sapiens) (UniProt O75762). Description: Inhibition of human TRPA1 expressed in HEK293 cells assessed as inhibition of AITC-induced current at 10 uM by whole cell patch-clamp method. Format: cell-based. Summed up:
(§1)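 TRP channels overexpressed in HEK293 cells (hTRPA1, rTRPV1, rTRPV4, mouse TRPC6, hTRPC7, hTRPM8). Whole-cell patch clamp with Ca2+-free solutions to avoid desensitization. Channels fully activated with high concentrations of their agonists (AITC for TRPA1, capsaicin for TRPV1, GSK1016790A for TRPV4), then 10 μM test compound perfused with agonist. Result expressed as percentage of peak current blocked; mean ± SD.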
For orientation: The patch-clamp technique gives a direct electrical read-out from membranes.

Data set [3] concerns the target Transient receptor potential cation channel subfamily V member 1 (Rattus norvegicus) (UniProt O35433). As to the kind of experiment: Inhibition of rat TRPV1 expressed in HEK293 cells assessed as inhibition of capsaicin-induced current at 10 uM by whole cell patch-clamp method. Format: cell-based. Summed up: as §1
Data set [4] has as its target T2, Short transient receptor potential channel 6 (Mus musculus) (UniProt Q61143).
T2 sequence (whole entry): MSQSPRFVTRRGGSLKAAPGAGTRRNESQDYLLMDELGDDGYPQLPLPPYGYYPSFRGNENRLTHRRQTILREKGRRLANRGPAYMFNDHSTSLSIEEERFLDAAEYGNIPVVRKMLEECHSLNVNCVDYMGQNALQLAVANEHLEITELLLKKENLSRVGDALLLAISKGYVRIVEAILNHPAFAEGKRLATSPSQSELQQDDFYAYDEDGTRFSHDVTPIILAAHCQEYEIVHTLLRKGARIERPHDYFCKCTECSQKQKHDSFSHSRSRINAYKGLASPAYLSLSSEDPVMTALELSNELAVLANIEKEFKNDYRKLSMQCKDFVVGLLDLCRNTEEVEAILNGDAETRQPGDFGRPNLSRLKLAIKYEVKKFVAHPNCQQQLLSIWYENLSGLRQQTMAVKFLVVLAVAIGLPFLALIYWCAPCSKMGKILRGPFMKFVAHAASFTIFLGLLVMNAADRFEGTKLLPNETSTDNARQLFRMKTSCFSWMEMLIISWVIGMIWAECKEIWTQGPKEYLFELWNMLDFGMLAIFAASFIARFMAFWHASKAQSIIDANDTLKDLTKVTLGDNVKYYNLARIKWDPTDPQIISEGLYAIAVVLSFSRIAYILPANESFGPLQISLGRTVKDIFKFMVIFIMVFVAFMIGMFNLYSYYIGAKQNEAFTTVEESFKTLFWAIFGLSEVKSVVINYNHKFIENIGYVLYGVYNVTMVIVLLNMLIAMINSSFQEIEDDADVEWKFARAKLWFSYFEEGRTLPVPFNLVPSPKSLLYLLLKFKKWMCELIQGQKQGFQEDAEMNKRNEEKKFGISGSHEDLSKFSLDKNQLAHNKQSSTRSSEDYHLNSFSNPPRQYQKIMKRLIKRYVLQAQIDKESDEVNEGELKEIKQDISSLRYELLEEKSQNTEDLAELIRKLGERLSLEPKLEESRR
As to the kind of experiment: Inhibition of mouse TRPC6 expressed in HEK293 cells assessed as inhibition of GSK170-induced current at 10 uM by whole cell patch-clamp method. Format: cell-based. Summed up:
as §1

The target of data set [5] is Transient receptor potential cation channel subfamily M member 8 (Homo sapiens) (UniProt Q7Z2W7). Description: Inhibition of human TRPM8 expressed in HEK293 cells assessed as inhibition of […]-induced current at 10 uM by whole cell patch-clamp method. The format is cell-based. Summed up: as §1
A short description of data set [6]: Metabolic stability in human liver microsomes assessed as half life at […] measured up to 240 mins in presence of NADPH regeneration system by LC-MS analysis. Format: ADME, Microsome. (Microsomes from liver hold many membrane-bound enzymes, among them those of drug oxidation.)
A short description of data set [7]: Metabolic stability in mouse liver microsomes assessed as half life at […] measured up to 240 mins in presence of NADPH regeneration system by LC-MS analysis. Format: ADME, Microsome.
Data set [8] is described as follows: Metabolic stability in rat liver microsomes assessed as half life at […] measured up to 240 mins in presence of NADPH regeneration system by LC-MS analysis. Format: ADME, Microsome.
A short description of data set [9]: Toxicity in NSG/ICR mouse assessed as body weight loss at 200 mg/kg, ip administered once daily for 5 days. Format: organism-based. The settings on record: in vivo, 120 h, dose 200 mg/kg/day, time 5 day. Summed up:
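Mice (n = 5 per group) dosed at 200 mg/kg by intraperitoneal injection once daily for 5 consecutive days. Survival monitored. Body weight expressed as mean percent change ± SD relative to weight at the start of treatment (day 0), with 15% weight loss as the reference line.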

Active and inactive are the calls of the source. The calls are words filed in the database; no cut-off is given here.

Sequence of Transient receptor potential cation channel subfamily A member 1 (Homo sapiens) (O75762 whole entry, the tested form may be a part): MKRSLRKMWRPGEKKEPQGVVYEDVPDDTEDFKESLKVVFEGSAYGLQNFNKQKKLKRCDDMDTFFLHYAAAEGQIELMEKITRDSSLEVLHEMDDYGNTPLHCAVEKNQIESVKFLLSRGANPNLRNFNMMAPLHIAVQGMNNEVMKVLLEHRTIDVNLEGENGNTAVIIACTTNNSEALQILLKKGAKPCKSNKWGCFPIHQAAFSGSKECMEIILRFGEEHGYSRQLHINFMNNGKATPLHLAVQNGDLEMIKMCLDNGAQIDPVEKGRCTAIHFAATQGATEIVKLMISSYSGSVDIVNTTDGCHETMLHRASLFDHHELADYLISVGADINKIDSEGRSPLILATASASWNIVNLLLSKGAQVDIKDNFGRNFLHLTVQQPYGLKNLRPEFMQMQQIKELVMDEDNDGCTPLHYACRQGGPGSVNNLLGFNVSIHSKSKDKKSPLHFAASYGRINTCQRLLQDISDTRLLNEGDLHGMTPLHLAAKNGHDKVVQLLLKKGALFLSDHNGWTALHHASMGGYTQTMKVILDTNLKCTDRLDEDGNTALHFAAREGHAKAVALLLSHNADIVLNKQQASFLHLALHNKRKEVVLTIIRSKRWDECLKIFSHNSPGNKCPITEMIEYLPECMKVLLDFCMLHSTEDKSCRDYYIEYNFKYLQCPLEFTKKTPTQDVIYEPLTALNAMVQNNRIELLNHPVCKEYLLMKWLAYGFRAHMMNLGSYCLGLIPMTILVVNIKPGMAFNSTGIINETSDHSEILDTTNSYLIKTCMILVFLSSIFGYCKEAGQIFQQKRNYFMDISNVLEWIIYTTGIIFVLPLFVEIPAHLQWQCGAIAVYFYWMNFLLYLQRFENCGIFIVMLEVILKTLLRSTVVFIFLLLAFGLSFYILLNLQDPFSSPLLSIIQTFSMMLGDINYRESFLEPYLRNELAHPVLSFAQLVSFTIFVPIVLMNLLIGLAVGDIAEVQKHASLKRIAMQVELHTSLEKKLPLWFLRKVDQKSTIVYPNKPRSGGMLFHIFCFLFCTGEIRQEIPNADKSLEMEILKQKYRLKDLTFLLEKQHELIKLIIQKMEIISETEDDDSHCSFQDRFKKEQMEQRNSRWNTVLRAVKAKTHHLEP
Sequence of Transient receptor potential cation channel subfamily M member 8 (Homo sapiens) (Q7Z2W7 whole entry, looked up): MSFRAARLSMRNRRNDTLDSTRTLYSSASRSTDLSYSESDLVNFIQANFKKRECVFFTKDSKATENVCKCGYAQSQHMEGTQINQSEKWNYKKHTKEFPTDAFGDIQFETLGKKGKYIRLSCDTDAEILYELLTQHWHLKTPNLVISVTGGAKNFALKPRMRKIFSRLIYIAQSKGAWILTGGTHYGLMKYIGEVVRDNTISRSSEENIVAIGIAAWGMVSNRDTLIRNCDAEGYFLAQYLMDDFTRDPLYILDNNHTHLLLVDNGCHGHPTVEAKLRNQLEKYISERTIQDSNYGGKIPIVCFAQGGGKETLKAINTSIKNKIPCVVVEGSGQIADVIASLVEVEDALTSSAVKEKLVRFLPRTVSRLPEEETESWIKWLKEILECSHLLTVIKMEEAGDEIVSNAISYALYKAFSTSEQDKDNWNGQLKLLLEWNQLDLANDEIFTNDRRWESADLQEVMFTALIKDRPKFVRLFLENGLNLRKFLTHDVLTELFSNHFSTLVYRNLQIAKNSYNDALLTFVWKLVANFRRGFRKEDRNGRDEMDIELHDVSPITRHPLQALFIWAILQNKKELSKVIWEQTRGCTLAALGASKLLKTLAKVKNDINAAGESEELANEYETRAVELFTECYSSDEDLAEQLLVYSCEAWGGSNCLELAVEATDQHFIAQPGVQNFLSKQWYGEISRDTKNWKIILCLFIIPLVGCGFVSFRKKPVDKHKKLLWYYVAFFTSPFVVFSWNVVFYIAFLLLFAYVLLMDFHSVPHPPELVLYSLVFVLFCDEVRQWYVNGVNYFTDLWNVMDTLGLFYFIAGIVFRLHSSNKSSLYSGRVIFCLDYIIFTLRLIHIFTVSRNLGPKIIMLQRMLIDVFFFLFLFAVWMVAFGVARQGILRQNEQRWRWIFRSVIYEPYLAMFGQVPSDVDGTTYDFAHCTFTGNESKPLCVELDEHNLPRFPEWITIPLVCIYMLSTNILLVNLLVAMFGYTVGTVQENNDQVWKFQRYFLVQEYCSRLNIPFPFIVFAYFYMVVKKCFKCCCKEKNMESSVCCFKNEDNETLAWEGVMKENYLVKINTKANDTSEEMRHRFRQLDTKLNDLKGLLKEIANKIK
Sequence of Transient receptor potential cation channel subfamily V member 1 (Rattus norvegicus) (O35433 whole entry): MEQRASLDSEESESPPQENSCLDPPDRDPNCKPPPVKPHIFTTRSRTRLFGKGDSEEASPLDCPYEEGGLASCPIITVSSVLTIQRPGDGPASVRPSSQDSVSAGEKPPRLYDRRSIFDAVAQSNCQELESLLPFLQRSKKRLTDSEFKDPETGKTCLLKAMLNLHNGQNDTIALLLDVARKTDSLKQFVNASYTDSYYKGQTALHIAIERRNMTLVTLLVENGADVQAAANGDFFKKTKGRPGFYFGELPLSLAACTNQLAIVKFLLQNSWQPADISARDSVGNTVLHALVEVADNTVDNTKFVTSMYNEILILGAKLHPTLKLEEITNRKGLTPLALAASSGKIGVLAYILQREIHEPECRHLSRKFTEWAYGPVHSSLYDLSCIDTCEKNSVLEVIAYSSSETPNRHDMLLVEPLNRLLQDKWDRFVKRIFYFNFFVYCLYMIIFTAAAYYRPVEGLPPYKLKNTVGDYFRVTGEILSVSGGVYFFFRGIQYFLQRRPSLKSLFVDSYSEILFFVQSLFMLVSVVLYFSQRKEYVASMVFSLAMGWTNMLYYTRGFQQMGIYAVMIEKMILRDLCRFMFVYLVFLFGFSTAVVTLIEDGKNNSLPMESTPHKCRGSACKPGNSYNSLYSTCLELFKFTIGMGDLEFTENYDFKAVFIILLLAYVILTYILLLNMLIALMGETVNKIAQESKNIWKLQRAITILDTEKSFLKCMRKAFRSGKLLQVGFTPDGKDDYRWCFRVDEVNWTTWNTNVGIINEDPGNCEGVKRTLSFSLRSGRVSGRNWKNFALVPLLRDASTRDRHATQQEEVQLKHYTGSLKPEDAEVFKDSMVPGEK

As a reminder, the inhibition is the change of the read-out against control, counted positive when it falls. As usually defined, the half-life is the time in which the quantity being followed falls by half. Consider `CCNC(=O)c1cnn(-c2ccc(-n3ccc(Cl)c(Cl)c3=O)cc2)c1C(F)(F)F`, for which the inhibition entry in data set [1] is “Active”. Further, the inhibition entry in data set [2], in data set [3] and in data set [5] was “inactive” throughout. For the same compound, the inhibition in [4] was determined as 39%. Besides, the half-life in [6], in data set [7] and in data set [8] was > 4 h each time. Moreover, the Activity entry in data set [9] is “Non-Toxic”.
